A selection follows.
PGC1a acetyl up – raises PGC1a acetylation signal in U2OS cells | U2OS PGC1a acetylation AlphaScreen, overnight | activation, % at 15.6 µM | actives 0.21% (n = 350,000);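 active = every replicate reaching activation of at least 50%, whatever the mean replicate activation; inconclusive = replicates that disagree or another doubt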;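 note: hits raise the AlphaScreen acetylation signal above neutral controls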
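System – flag-PGC1a/GCN5 U2OS cells · Quantity – 7000 U2OS cells per well · Signal – AlphaScreen proximity luminescence, anti-acetyl-lysine antibody · Schedule – overnight compound treatment, 37 °C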
G6PC hep suppr – PGC-1a acetylation activator altering hepatocyte G6PC expression. shares compounds with PGC1a acetyl up. primary mouse hepatocytes, G6PC mRNA qPCR, forskolin. G6PC suppression (normalized activity, % of positive control; higher = more suppression), % at 26 µM. 240 tested, under 10 active. AID 743463;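 active = dose curves showing G6PC suppression whose half-maximal dose is at most twice the top valid dose; inconclusive = flat curves with moderate negative activity, or unreliable fits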;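 note: G6PC expression relative to GAPDH housekeeping gene as delta delta Ct; 0% = median of neutral control wells and 100% = median of positive control wells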
Hep PCK1 suppr – PGC-1a acetylation activator altering hepatocyte PCK1 expression | shares compounds with PGC1a acetyl up | 230 tested, under 10 active | primary mouse hepatocytes, PCK1 mRNA qPCR, forskolin-stimulated | PCK1 expression decrease, unspecified at 26 µM;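 active = compounds lowering PCK1 expression whose fitted half-maximal concentration is at most twice the top tested dose; inconclusive = flat fit with moderate opposite-direction effect, or poor fit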;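 note: values are delta delta Ct of PCK1 relative to GAPDH; higher delta delta Ct means lower PCK1 expression so positive values indicate hits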
Hep PGC-1a down – PGC-1a acetylation activator altering hepatocyte PGC-1a expression | shares compounds with PGC1a acetyl up | primary mouse hepatocytes, PGC-1a mRNA qPCR, forskolin; top dose 26 µM | max activity (PGC-1a expression decrease), % | 240 tested, under 10 active | AID 743467;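 active = compound lowering PGC-1a expression with fitted half-maximal concentration at most twice its top tested dose; inconclusive = flat curve with moderate opposite-direction effect, or poor fit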;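 note: 0% = neutral control wells median and 100% = positive control wells median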
The depositor's hits bear a star; ? = inconclusive; / = no result shown; [ ] = remark or other dose.

SMILES	PGC1a acetyl up	G6PC hep suppr	Hep PCK1 suppr	Hep PGC-1a down
O=C1C=CCCN1C(=O)/C=C/c1cccc(C(F)(F)F)c1	-78	/	/	/
Cc1c(C(=O)NCCSCc2c(F)cccc2Cl)cnn1-c1ccc(Cl)cc1	?	-15	-13	-22
O=C(C[C@H]1C[C@H]2c3cc(NC(=O)C4CCC4)ccc3O[C@H]2[C@H](CO)O1)NCc1ccc(-c2ccccc2)cc1	-64	/	/	/
C[C@H]1CN([C@@H](C)CO)C(=O)c2cccc(NC(=O)Nc3cccc4ccccc34)c2O[C@H]1CN(C)Cc1ccc(C(=O)Nc2ccccc2N)cc1	81*	-38	-11	-13
COCCN(C)Cc1nc(C(c2ccccc2)c2ccccc2)no1	-52	/	/	/
Cc1ccc(Nc2nnc(C)c3ccccc23)c(C)c1	?	-20	-29	88
O=C(C[C@H]1CC[C@@H](NS(=O)(=O)c2ccc(F)cc2)[C@H](CO)O1)N1CCN(c2ccccc2)CC1	-50	/	/	/
CCOc1cc(CNC2CCCC2)cc(Cl)c1OCc1ccc(F)cc1	-78	/	/	/
COc1ccc(S(=O)(=O)Nc2ccccc2C)cc1C(=O)N1CCOCC1	-102	/	/	/
N#Cc1cc2c(=O)n3ccccc3nc2n(Cc2cccnc2)c1=O	-49	/	/	/
O=C(Nc1ccc(OCC(=O)N2CCC(Cc3ccccc3)CC2)cc1)c1ccco1	67*	/	0.009	23
Cc1c(/C(O)=C2\C(=O)C(=O)N(CCCN(C)C)C2c2ccccc2)cnn1-c1ccccc1 (stereo unspecified)	-82	/	/	/
CCOC(=O)C1=CC[C@@H](c2ccc(F)cc2)N(S(=O)(=O)c2ccc(C)cc2)[C@H]1c1ccccc1	90*	/	34	93
CO[C@@H]1CN(C)C(=O)c2ccc(NS(C)(=O)=O)cc2OC[C@@H](C)N(Cc2nccs2)C[C@@H]1C	-45	/	/	/
COC(=O)C[C@@H]1C[C@H]2c3cc(NC(=O)Nc4ccc(C(F)(F)F)cc4)ccc3O[C@H]2[C@H](CO)O1	?	6[23.5 µM]	-9.5[23.5 µM]	25
COc1ccc(S(=O)(=O)NCCC(=O)NCc2ccc(F)cc2)cc1	-80	/	/	/
C[C@@H]1CN([C@H](C)CO)C(=O)CCCn2cc(nn2)CO[C@@H]1CN(C)C(=O)NC1CCCC1	-46	/	/	/
Cc1nc(Nc2ccc(S(N)(=O)=O)cc2)sc1C(=O)Nc1ccccc1	-41	/	/	/
Cc1ccc2oc(-c3ccc(NC(=O)c4cccnc4)cc3)nc2c1	73*	5	-7	83
O=C(Cc1ccccc1)Nc1cccc(-c2nc3ncccc3o2)c1	122*	285	108	53
O=c1[nH]c(/C=C/c2ccc([N+](=O)[O-])cc2)c([N+](=O)[O-])c(=O)[nH]1	-43	/	/	/
Cc1noc(C)c1S(=O)(=O)Nc1cccc2c1O[C@@H](CN(C)Cc1ccncc1)[C@@H](C)CN([C@@H](C)CO)C2=O	-51	/	/	/
CNC(=O)COC(=O)c1cc(-c2ccco2)nc2ccccc12	-46	/	/	/
Cc1cc(Cn2nc(C(=O)NCc3cccc(C(F)(F)F)c3)cc2-c2ccccc2)on1	78*	-60	?	30
Cc1noc(C)c1CSc1nnc(-c2cccnc2)n1C1CCCCC1C (stereo unspecified)	-49	/	/	/
SMILES	PGC1a acetyl up	G6PC hep suppr	Hep PCK1 suppr	Hep PGC-1a down
CC12CCC(C1)C(C)(C)C2NS(=O)(=O)c1ccc(F)cc1 (stereo unspecified)	?	19	/	?
Cn1c(=O)c2c(ncn2CC(=O)O)n(C)c1=O	-43	/	/	/
C[C@@H]1CN([C@H](C)CO)C(=O)CCCn2cc(nn2)CO[C@H]1CN(C)C(=O)Nc1ccc(C(F)(F)F)cc1	-49	/	/	/
Cc1ccccc1S(=O)(=O)NCC[C@@H]1CC[C@@H](NC(=O)C2CCOCC2)[C@H](CO)O1	-58	/	/	/
COCCCNC1CS(=O)(=O)CC1O (stereo unspecified)	-45	/	/	/
COc1nc(OCCNS(=O)(=O)c2ccc(C)cc2)nc(N(C)C)n1	-52	/	/	/
O=C(CN1CCC(n2c(=O)[nH]c3ccccc32)CC1)NCc1ccc(Cl)s1	/	-14	-6.3	15
C[C@@H]1CN([C@H](C)CO)C(=O)CCCn2nncc2CO[C@H]1CN(C)S(=O)(=O)c1cn(C)cn1	-105	/	/	/
COc1cc(CNC(=O)c2cc(-c3cc(C)cc(F)c3)n[nH]2)cc(OC)c1	-45	/	/	/
O=C(O)c1ccc(N=Nc2c(O)[nH]c3ccccc23)cc1	-49	/	/	/
O=C(Nc1ccc(-c2noc(-c3cccs3)n2)cc1)c1cccnc1	137*	-24	11	?
C[C@H]1CN([C@@H](C)CO)C(=O)c2cccc(NS(=O)(=O)c3ccc(F)cc3)c2O[C@H]1CN(C)Cc1ccc(C(F)(F)F)cc1	-55	23	37	89
C[C@H]1CN([C@@H](C)CO)C(=O)CCCn2cc(nn2)CO[C@H]1CN(C)S(=O)(=O)c1ccc(Cl)cc1	-49	/	/	/
Fc1ccc(/C=N/N2CCCCC2)c(F)c1	-66	/	/	/
N#Cc1ccc(C(=O)CSc2nnc(-c3ccc(C(F)(F)F)cn3)s2)cc1	-47	/	/	/
O=C(NC1CCCC1)C(c1ccncc1)N(Cc1ccccc1F)C(=O)c1csnn1 (stereo unspecified)	-47	/	/	/
CC(=O)Nc1ccc(Nc2ncnc3c2cnn3-c2ccc(C)cc2C)cc1	131*	-73	/	130
CCCOc1ccccc1C1C(C(=O)OC)=CN(C(C)C)C=C1C(=O)OC	-92	/	/	/
COc1ccc(S(=O)(=O)N2CCOCC2)cc1NC(=O)CCNC(=O)c1ccc(Cl)cc1	76*	3	49	?
COC(=O)c1ccc(NC(=O)c2cccnc2)cc1	127*	/	68	?
Cc1c(NC(=O)COC(=O)c2ccccc2O)c(=O)n(-c2ccccc2)n1C	-57	/	/	/
CC1CCCC=CC2CC(OC(=O)CN(C)C)CC2C(O)C=CC(=O)O1 (stereo unspecified)	-67	/	/	/
CC(=O)c1cc(-c2ccccc2)n(CCC(=O)NC2CCCCC2)c1C	?	-16	18	35
CCc1c(C(=O)NC2CCCCC2)[nH]c(C)c1C(C)=O	-93	/	/	/
C[C@@H]1CN([C@H](C)CO)C(=O)c2c(c3ccccc3n2C)-c2ccccc2CO[C@@H]1CN(C)C(=O)Nc1cccc(C(F)(F)F)c1	68*	112	196	157
SMILES	PGC1a acetyl up	G6PC hep suppr	Hep PCK1 suppr	Hep PGC-1a down
O=C(CCn1nnc2ccccc21)Nc1nnc(Cc2ccccc2)s1	63*	-50	/	?
COC(=O)c1cc2ccsc2n1CC(=O)Nc1cc(Cl)ccc1OC	59*	24	314	119
CC(=O)Nc1nonc1-c1nc2ccccc2n1Cc1ccccc1	61*	-7	11	?
CCN(CC)C1CC(=O)N(c2ccc(Br)cc2)C1=O (stereo unspecified)	-41	/	/	/
COc1ccc(NC(=O)C/C(C)=N/NC(=O)C(=O)NC(C)C)c(OC)c1	-48	/	/	/
CCOc1ccc2nc(NCCNC(=O)Nc3ccccc3)c(C#N)cc2c1	-64	/	/	/
N#C[C@@H]1[C@H](c2ccccc2C2=CCCCC2)[C@H](CO)N1C(=O)Cc1ccncc1	-45	/	/	/
CCOC(=O)C1CN(S(=O)(=O)c2ccccc2)c2cc(S(=O)(=O)CC)ccc2O1 (stereo unspecified)	-50	/	/	/
N=c1n(Cc2ccccc2)c2ccccc2n1CC(O)COc1ccc(Cl)cc1Cl (stereo unspecified)	-44	/	/	/

From PubChem
